Results on 38 variants are retold here after the RNAGym collection of RNA variant scans (doi:10.1126/science.aae0568).

Fewer inactive variants are shown than the library holds.

B1: tRNA (parent)
chain: GUUCCGUUGGCGUAAUGGUAACGCGUCUCCCUCCUAAGGAGAAGACUGCGGGUUCGAGUCCCGUACGGAACG

The variants in this series derive from B1. Nature of the series: yeast fitness relative to wild type (ratio to wild type); higher = fitter; tRNA-Arg(CCU), competitive growth, 37 C, YPD. Put shortly:
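Variants of the tRNA-Arg(CCU) gene, chemically synthesised with a 3% per-site mutation rate at 69 sites, were placed at the native genomic locus in Saccharomyces cerevisiae. The pooled strains were competed in YPD at 37°C for 24 hours in six parallel replicates. Gene amplicons from the start population and from each end population were read by 100-nucleotide paired-end sequencing. Darwinian fitness relative to wild type came from changes in genotype frequencies; genotypes needed ≥ 100 starting reads, and estimates < 0.5 were set to 0.5.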
GUUGCGUUGGAGUAAUGGUAACGCGUCUCGCUCCUAAGGAGAAGACUGCGGGUUCGAGUACCGUACGGAACG: the yeast fitness was at most 0.5.

For GUUGCGUUGGUGUAAUGGCAACGCGUCGCCCUCCUAAGGAGAAGCCUGCGGGAUCGAGUCCCCUACGGAACG, the yeast fitness was at most 0.5.

Regarding GUUGUGUUGGCGAAAUGGUAACGCGUCUCCCUCCUAAGGAGUAGACUGCGGGUUCGAGUCUCGUACGGAACG, the yeast fitness is at most 0.5.

On to GUUGUGUUGGCGUAAUGGUAACGCGUCUCCCUCCUAAGGAGAAGACUGAGGGUUCAAGUCCCCUACGAAACG, for which the yeast fitness is at most 0.5.

GUUGCGUUGGGGUAAUGGUAACGCGUCUCCCUCCUAAGGAGAAGAUUGCGGGUUCGAGCCCGGUUCGGAACG: the yeast fitness is at most 0.5.

In the case of GUUGUGUUGGCGUAAAGGUAACGCGUCUCCCUCAUAAGGAGAAGACUGCGGGUUCGAGUCCCGUACGCAACG, the yeast fitness worked out at 0.508.

Turning to GUUGUGUUGGCGUAAUGGUAACGCGUCUCCCUCCUAAGGAGAAGACUGCGGGUUCGAGUCCCGUGCGGACCG, the yeast fitness is at most 0.5.

Take GUUGCGUUGGCGUAAUGGUAAAGCGUCUCCCUCCUAAGGAGAAGACUGCGGGUUGGAGUCCCGUACGGAACG: the yeast fitness is at most 0.5.

Consider GUUGCGUUGGAGUAAUAGUGACGCGUUUCCCUCCUAAGGAGAUGACUGGGGGUUCGAGUUCCGUACGGAACG, for which the yeast fitness is at most 0.5.

For the variant GUUGCGUUGGGGUAAUGGUAACGCGUCUCCCUCCUGAGGAGAAGACUGCGGGUUUGAGUCACGUACGGAACG, the yeast fitness worked out at 0.52.

For the variant GUUGCGUUGGGGUAAUGGUAACGCGUCUCCCUCCUAAGGAGAAGACUGCGGGUUCGAGUCCCGUCCGGAACG, the yeast fitness came out at 0.576.

As to GUUGCGUUGGGGUAAUGGUAACGCGACUCCCUCCUAAGGAGAAGACUGCGGGUACGAGUUCCGUACGGAACG, the yeast fitness is at most 0.5.

Regarding GUUGUGUUGGCGUAAUGGUAACGCGUCUCCCUCCUAGGGAGAAGACUGCGGGUUCGAGUCCUGUACGGAACG, the yeast fitness was at most 0.5.

Regarding GUUGCGUUGGUGUUAUGGUAACGCGUCUCGCUCCUAAGGAGAAGACUGCGGGUUCGAGUCCCGUACGGAACG, the yeast fitness is at most 0.5.

As to GUUGUGUUGGCGUAAUGGUAACGCGUCUCCCUCCUAAGGAGGAGACUGCGGGUUCGAGUCCCGUACAGAACG, the yeast fitness is at most 0.5.

Take GUUGCGUUGGGGUAAUGGUAACGCGUCUAUCUCCUAAGGAGAAGACUGCGGGUUCGAGUCCCGUACGGAACG: the yeast fitness is at most 0.5.

For the variant GUUGCGUUGGGGUAAUGGUGACGCGUCUCCCUCCUUAGGAGAAGACUGCGGGUUCGAGUCCCAUUUGGAACG, the yeast fitness is at most 0.5.

Take GUUGUGUUGGCGUAAUGGUAACGCGUCUCCCUCCUAAGGAGAAGACUGAGGGUUCGAGUCCCGUACGGACCG: the yeast fitness was determined as 0.529.

In the case of GUUGCGUUGGUGUAAUGGAAACGCGUCUCCCACCUAUGGAGAAGACUGCGGGUUCGAGUCCCGCACGGAACG, the yeast fitness was at most 0.5.

As for GUUGCGUUGGAGUAAUGGUAACGCGUCUCCCUCCUAAGGAGAAGACUGCGGGUUCGAGUCCCGUAGGGAACG, the yeast fitness was at most 0.5.

In the case of GUUGCGUUGGAGUAAUGGUAACGCGUCUCGCUCCUAAGGAGAAGACUGCGGGUUCGAGUCGCGUACGGAACG, the yeast fitness is at most 0.5.

With GUUGUGUUGGCGUAAUGGUAACGCGUCUCCGUCCUAAGGAGAUGACUGCGGGUUCGAGUCCCGUACGGAACG, the yeast fitness is at most 0.5.

For the variant GUUGCGUUGGUGUGAUGGUAACGCGUCUCCCCCCUAAGGAGAAGACUGCGGGUUCGAGUCCCGUACGGAACG, the yeast fitness is at most 0.5.

As to GUUGCGUUGGUGUGAUGGUAACGCGUCUCCCUCCUAAGGAGAAGACUGCGGGUUGGAGUCCCGUACGCAACG, the yeast fitness is at most 0.5.

As for GUUGCGUUGGUGUAAUGGUAACGCGUCUCCCUCCUAAGGAGUAGACUGCGGGUUCGAAUCCCGUACGGUACG, the yeast fitness was at most 0.5.

Turning to GUUGCGUUGGGGUAAUGGUAACGCGUCUCCCUCCUAAGGAGAAGACAGUGGGUUCGAGUCCCGUACGGAACG, the yeast fitness is at most 0.5.

For the variant GUUGCGUUGGUGUAAUGGUAACGCGUCUCCCUCCUAAGGAGAAGACAGCGGGUUCGAGUCCCGUACGGAACG, the yeast fitness is at most 0.5.

Regarding GUUGCGUUGGAGUCAUGGUAACGCGUCUCCCUGCUCCGGAGCAGACUGCGGGUUCGAGUCCCGUUCGGAACG, the yeast fitness is at most 0.5.

With GUUGUGUUGGCGUAAUGGUAACGCGUCUCCCUCCUAAGGAGGAGUCUGCGGGUUCGAGUCCCGUAUGGAACG, the yeast fitness is at most 0.5.

Take GUUGCGUUGGUGUAAUGGUAACGCGUCUCCCUCCUGAGGAGAAGACUGCGGGUUCGAGUCCCGUACGGAACG: the yeast fitness worked out at 0.57.

For GUUGUGUUGGCGUAAUGGUAACGCGUCUCCCUCCUGAGGAGAAGACUGCGGGUCCGAGUCCCGUACGGCACG, the yeast fitness is at most 0.5.

Consider GUUGCGUUGGGGUAAUGGUAACGCGUCUCCCUCCUAAGGAGAAGACUGCGGAUUUGAGUCACGUACGGAACG, for which the yeast fitness is at most 0.5.

As for GUUGCGUUGGUGUGAUGGUAACGCGUCUCCCUCCUAAGGAGAAGAGUGCGGGUUGGAGUCGCGUACGGAACG, the yeast fitness was at most 0.5.

Take GUUGCGUUGGAGUAAUGGCAACCCGUCUCCCUCCUAAGGAGAAGACUGCGGGUUCGAGUCCCGUACGGAACG: the yeast fitness was determined as 0.524.

Regarding GUUGCGUUGGCGUAAUGGUAAGGCGUCUCCCUUCUCAGGUGAAGACUGCGGGUUCGAGUCCCGUACGGAACG, the yeast fitness was 0.663.

As for GUUGCGUUGGCGUAAUGGUAAGGCGUCUACCUCCUAAGGAGAAGACUGCGGGUUCGAGUCCCGUCCGGAACG, the yeast fitness is at most 0.5.

On to GUUGUGUAGGCAUAAUGGUAACGCGUCUCCCUCCUAAGGAGAAGACUACGGGUUCGAGUCCCGUACGGCACG, for which the yeast fitness was at most 0.5.

For GUUGUGUUGGCGUAAUGGUAACGCCUCUCCCUCCUAAGGAGAAGACUGCGGGUUCGAGUCCCGUACGAAACG, the yeast fitness was at most 0.5.
